Results gathered from unrelated publications.
Lines come from different studies, so protocols differ.
Target: Ephrin type-A receptor 7 (EPHA7, Homo sapiens, UniProt Q15375)

| SMILES | observed | method | concentration | remaining binding |
| --- | --- | --- | --- | --- |
| CN(CCCC(F)(F)F)c1nccc(-c2cnn3ncccc23)n1 | binding |  | 1 µM | 96% |
| O=C(NCCCN1CCOCC1)c1ccc(Nc2ncc(Cl)c(-c3ccc(Cl)s3)n2)cc1 | binding | competition with immobilised ligand | 1 µM | 60% |
| CC1CCCN1c1nccc(-c2cnn3ncccc23)n1 (centres unmarked) | binding |  | 1 µM | 99% |
| C[C@@H]1CN(c2cc(-c3nn(C)c4ccc(OC5(C)CC5)cc34)ncn2)C[C@H](C)O1 | cell-free assay | competition with immobilised ligand | 1 µM | 99% |
| C[C@@H](c1ccc(-n2cnc3c(N)ncnc32)cc1)N1CCc2nn(C)c(Cc3ccccc3)c2C1=O | binding | competition with immobilised ligand | 0.1 µM | 69% |
| N[C@@H]1CCN(c2nccc(-c3cnn4ncccc34)n2)C1 | binding |  | 1 µM | 91% |
| COc1cnc(Nc2cccc(S(N)(=O)=O)c2)nc1N1CCN(c2ccccc2)CC1 | binding | competition with immobilised ligand | 1 µM | 86% |
| CS(=O)(=O)N1CCCC(NC(=O)[C@H](CCC2CCCCC2)NC(=O)c2ccc(CNc3ncnc4c3nnn4-c3ccccc3)cc2)C1 (some centres unmarked) | cell-free assay | competition with immobilised ligand | 0.1 µM | 98% |
| CN(c1nccc(-c2cnn3ncccc23)n1)C1CC1 | binding |  | 1 µM | 100% |
| O=C(c1ccc(Nc2nccc(-c3cc4ccccc4s3)n2)cc1)N1CCC(N2CCCC2)CC1 | binding | competition with immobilised ligand | 1 µM | 100% |
| N#CC1(c2ccccn2)CCN(Cc2cc(C(=O)N3CCCC3)c(=O)n3ccccc23)CC1 | cell-free assay | competition with immobilised ligand | 1 µM | 100% |
| COc1cnc(Nc2cccc(S(N)(=O)=O)c2)nc1N1CCN(c2ccccc2)C(=O)C1 | binding | competition with immobilised ligand | 1 µM | 100% |
| Cc1cnn2ncc(-c3ccnc(N(C)C)n3)c2c1 | binding |  | 1 µM | 100% |
| O=C(c1ccc(Nc2ncc(Cl)c(-c3ccc(Cl)s3)n2)cc1)N1CCC(N2CCCC2)CC1 | binding | competition with immobilised ligand | 1 µM | 56% |
| CN(C)C(=O)Cn1cc(-c2nc([C@@](C)(c3ccc(-c4cnc(N)nc4)cc3)C3CC3)no2)cn1 | cell-free assay | competition with immobilised ligand | 1 µM | 98% |
| O=C(NCC1CCOCC1)c1n[nH]cc1NC(=O)c1c(F)cccc1F | binding | competition with immobilised ligand | 1 µM | 97% |
| CCOC(=O)c1cc2cc(-c3cc(C(=O)NCc4ccc(C(=O)O)cc4)nn3C)ccc2[nH]1 | cell-free assay | competition with immobilised ligand | 0.1 µM | 97% |
| CN(C)c1nccc(-c2cnc3ncccn23)n1 | binding |  | 1 µM | 68% |
| O=C1NC(c2ccccn2)Sc2ccccc21 (centres unmarked) | cell-free assay | competition with immobilised ligand | 1 µM | 72% |
| C=CC(=O)N1CCC(C(=O)NCC(=O)N2CCN(c3nc(-c4cnc(N)nc4C(F)F)nc(N4CCOCC4)n3)CC2)CC1 | binding | competition with immobilised ligand | 1 µM | 100% |
